In ChEMBL document CHEMBL1147785, “Novel peptidomimetic cysteine protease inhibitors as potential antimalarial agents” (J Med Chem, 2006) one finds Activity and IC50 data, which are given here for eleven molecules.

One test addresses T1, Caspase-7 (Homo sapiens) (UniProt P55210).
T1 sequence (whole entry): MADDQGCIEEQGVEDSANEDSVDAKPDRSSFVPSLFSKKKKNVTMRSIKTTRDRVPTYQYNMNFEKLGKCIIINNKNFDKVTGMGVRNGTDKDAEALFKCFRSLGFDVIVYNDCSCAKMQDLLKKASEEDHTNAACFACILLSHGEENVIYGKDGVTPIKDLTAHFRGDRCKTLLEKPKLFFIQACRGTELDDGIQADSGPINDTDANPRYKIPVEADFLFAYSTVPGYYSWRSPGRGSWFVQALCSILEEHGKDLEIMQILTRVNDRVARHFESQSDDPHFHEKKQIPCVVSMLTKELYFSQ
The experiment in a line: Inhibition of human recombinant caspase7 upto 50 uM.

A further test concerns the target T2, Caspase-6 (Homo sapiens) (UniProt P55212).
T2 sequence (whole entry): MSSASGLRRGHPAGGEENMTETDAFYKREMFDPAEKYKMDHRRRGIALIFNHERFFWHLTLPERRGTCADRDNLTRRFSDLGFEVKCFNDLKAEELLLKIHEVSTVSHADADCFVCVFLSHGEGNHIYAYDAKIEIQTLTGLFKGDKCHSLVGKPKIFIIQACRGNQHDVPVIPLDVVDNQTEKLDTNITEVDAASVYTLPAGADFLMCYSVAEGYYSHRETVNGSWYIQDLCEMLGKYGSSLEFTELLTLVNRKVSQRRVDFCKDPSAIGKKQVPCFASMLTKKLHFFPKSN
The experiment in a line: Inhibition of human recombinant caspase6 upto 50 uM.

For the next test, the target named is T3, Caspase-1 (Homo sapiens) (UniProt P29466).
T3 sequence (whole entry): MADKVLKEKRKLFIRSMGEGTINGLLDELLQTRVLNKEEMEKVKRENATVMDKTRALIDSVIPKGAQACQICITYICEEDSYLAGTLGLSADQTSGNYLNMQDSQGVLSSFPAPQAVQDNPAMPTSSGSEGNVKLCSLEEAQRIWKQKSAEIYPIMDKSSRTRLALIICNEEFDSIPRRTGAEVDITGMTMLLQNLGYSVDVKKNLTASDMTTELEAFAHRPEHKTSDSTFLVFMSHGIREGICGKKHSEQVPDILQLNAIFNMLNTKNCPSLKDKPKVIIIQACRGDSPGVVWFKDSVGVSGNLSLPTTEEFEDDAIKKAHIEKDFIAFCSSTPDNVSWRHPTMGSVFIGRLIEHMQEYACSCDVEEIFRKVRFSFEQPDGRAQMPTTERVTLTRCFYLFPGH
Nature of the test: Inhibition of human recombinant caspase1 upto 50 uM.

A further test deals with T4, Falcipain 2 (Plasmodium falciparum, UniProt Q9N6S8).
T4 sequence (Q9N6S8 whole entry): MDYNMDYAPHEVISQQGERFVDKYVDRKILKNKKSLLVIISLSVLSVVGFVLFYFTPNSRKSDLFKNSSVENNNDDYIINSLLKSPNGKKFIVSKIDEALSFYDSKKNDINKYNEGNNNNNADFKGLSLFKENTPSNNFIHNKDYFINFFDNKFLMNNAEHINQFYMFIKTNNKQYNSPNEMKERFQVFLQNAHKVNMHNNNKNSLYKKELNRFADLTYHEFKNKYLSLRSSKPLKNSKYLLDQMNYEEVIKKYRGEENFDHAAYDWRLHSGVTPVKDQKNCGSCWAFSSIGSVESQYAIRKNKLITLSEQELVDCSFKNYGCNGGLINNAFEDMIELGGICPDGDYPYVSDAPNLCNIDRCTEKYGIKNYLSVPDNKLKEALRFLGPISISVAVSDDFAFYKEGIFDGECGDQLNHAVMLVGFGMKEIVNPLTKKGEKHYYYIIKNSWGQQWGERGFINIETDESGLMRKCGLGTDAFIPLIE
Nature of the test: Inhibition of Plasmodium falciparum recombinant FP2A fused with maltose binding protein. Summed up: (§1)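 Recombinant enzyme expressed in E. coli as a maltose binding protein fusion. Fluorescence assay using the fluorogenic substrate Z-Leu-Arg-AMC, with inhibitor at various concentrations. Hydrolysis rate was compared with DMSO-only negative controls and with positive controls containing a standard papain-family cysteine protease aldehyde inhibitor. Results are given as IC50.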

In the next test the target is T5, Caspase-3 (Homo sapiens) (UniProt P42574).
T5 sequence (whole entry): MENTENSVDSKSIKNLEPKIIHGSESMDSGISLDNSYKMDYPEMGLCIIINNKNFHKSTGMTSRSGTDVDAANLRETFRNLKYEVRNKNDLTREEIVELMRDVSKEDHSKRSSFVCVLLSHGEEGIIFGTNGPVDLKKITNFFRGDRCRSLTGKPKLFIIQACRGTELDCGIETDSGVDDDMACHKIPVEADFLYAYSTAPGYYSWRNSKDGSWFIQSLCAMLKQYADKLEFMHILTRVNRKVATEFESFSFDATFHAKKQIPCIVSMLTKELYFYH
The experiment in a line: Inhibition of human recombinant caspase3 upto 50 uM.

For a further test, the target named is T6, Falcipain 2B (Plasmodium falciparum, UniProt Q3HTL5).
T6 sequence (Q3HTL5 whole entry): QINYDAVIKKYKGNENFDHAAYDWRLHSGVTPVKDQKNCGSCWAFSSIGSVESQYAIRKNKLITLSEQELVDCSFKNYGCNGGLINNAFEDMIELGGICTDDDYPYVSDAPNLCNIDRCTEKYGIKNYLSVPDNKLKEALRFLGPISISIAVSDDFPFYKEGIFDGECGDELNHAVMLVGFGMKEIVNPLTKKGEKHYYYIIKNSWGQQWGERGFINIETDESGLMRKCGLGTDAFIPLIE
Nature of the test: Inhibition of Plasmodium falciparum recombinant FP2B fused with maltose binding protein. In short, it runs like this: as §1

The next test concerns the target T7, Caspase-2 (Homo sapiens) (UniProt P42575).
T7 sequence (whole entry): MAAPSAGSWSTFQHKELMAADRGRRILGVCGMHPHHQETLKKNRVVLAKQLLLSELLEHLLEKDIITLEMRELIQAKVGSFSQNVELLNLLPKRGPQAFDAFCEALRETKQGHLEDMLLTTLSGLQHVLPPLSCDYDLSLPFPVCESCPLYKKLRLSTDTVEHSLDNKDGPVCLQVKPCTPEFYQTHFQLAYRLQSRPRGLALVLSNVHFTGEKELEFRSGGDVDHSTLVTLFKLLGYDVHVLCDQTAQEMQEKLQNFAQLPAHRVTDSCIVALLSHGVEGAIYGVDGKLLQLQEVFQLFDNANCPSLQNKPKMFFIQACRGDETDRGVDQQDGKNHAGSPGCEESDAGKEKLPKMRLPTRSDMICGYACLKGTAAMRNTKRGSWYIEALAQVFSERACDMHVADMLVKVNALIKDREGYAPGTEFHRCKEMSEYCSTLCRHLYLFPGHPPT
The experiment in a line: Inhibition of human recombinant caspase2 upto 50 uM.

For another test, the target named is Caspase-8 (Homo sapiens) (UniProt Q14790). The experiment in a line: Inhibition of human recombinant caspase8 upto 50 uM.

What is called IC50 is the concentration that inhibits the measured activity by half.

The source made the active and inactive calls. The calls are words filed in the database; no cut-off is given here. Residues, ends and D or L forms follow the SMILES beside them. *: point of attachment. Cbz = O=C(OCc1ccccc1)*

Caspase-8 (Homo sapiens), sequence (Q14790 217-374 limits assumed): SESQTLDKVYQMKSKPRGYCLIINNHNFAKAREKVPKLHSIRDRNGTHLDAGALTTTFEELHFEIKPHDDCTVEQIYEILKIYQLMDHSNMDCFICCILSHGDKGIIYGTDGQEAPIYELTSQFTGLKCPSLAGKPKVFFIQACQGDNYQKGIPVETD
Caspase-8 (Homo sapiens), sequence (Q14790 385-479 limits assumed): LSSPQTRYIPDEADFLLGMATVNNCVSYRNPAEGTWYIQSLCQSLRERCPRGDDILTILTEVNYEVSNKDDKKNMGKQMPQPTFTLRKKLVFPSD

`Cc1cc(Cl)ccc1NC(=O)OC[C@H]1N=C(c2ccccc2)c2ccccc2N(CC(=O)N[C@H]2CC(=O)OC2O)C1=O` (stereo partly drawn): the result on Caspase-7 (Homo sapiens), at Caspase-6 (Homo sapiens), at Caspase-1 (Homo sapiens), on Caspase-3 (Homo sapiens), on Caspase-2 (Homo sapiens) and at Caspase-8 (Homo sapiens) was inactive. The IC50 amounted to 8.25 µM on Falcipain 2 and 11.2 µM at Falcipain 2B.
For the molecule `O=C(CN1C(=O)[C@@H](COC(=O)Nc2cccc3ccccc23)N=C(c2ccccc2)c2ccccc21)N[C@H]1CC(=O)OC1O` (stereo partly drawn), the result on Caspase-7 (Homo sapiens), on Caspase-6 (Homo sapiens), on Caspase-1 (Homo sapiens), on Caspase-3 (Homo sapiens), at Caspase-2 (Homo sapiens) and on Caspase-8 (Homo sapiens) was inactive. Moreover, the IC50 at Falcipain 2 amounted to 11.2 µM; at Falcipain 2B it was 17.9 µM.
For the molecule `O=C(CN1C(=O)[C@@H](COC(=O)Nc2c(F)cc(F)cc2Br)N=C(c2ccccc2)c2ccccc21)N[C@H]1CC(=O)OC1O` (stereo partly drawn), the outcome at Caspase-7 (Homo sapiens), on Caspase-6 (Homo sapiens), at Caspase-1 (Homo sapiens), at Caspase-3 (Homo sapiens), on Caspase-2 (Homo sapiens) and at Caspase-8 (Homo sapiens) was inactive. In addition, the results for the IC50 on Falcipain 2 and on Falcipain 2B were 19.2 µM and 21.4 µM, respectively.
As to `CC(C)[C@H](NC(=O)OCc1ccccc1)C(=O)N[C@H](C=O)Cc1ccccc1` (Cbz-Val-Phe-aldehyde), the result on Caspase-7 (Homo sapiens), on Caspase-6 (Homo sapiens), at Caspase-1 (Homo sapiens), at Caspase-3 (Homo sapiens), at Caspase-2 (Homo sapiens) and at Caspase-8 (Homo sapiens) was inactive. Besides, the half-maximal inhibitory concentration (IC50) on Falcipain 2 and at Falcipain 2B was 5 µM each time.
For the molecule `O=C(CN1C(=O)[C@@H](COC(=O)Nc2ccc(Cl)cc2C(F)(F)F)N=C(c2ccccc2)c2ccccc21)N[C@H]1CC(=O)OC1O` (stereo partly drawn), the result on Caspase-7 (Homo sapiens), on Caspase-6 (Homo sapiens), at Caspase-1 (Homo sapiens), at Caspase-3 (Homo sapiens), on Caspase-2 (Homo sapiens) and on Caspase-8 (Homo sapiens) was inactive. Besides, the IC50 on Falcipain 2 was 8.68 µM; at Falcipain 2B it was 25.9 µM.
As to `O=C(CN1C(=O)[C@@H](COC(=O)Nc2ccc(Cl)cc2)N=C(c2ccccc2)c2ccccc21)N[C@H]1CC(=O)OC1O` (stereo partly drawn), the outcome on Caspase-7 (Homo sapiens), at Caspase-6 (Homo sapiens), at Caspase-1 (Homo sapiens), at Caspase-3 (Homo sapiens), at Caspase-2 (Homo sapiens) and at Caspase-8 (Homo sapiens) was inactive. In addition, the IC50 was determined as 15 µM on Falcipain 2 and 9.53 µM at Falcipain 2B.
In the case of `O=C(CN1C(=O)[C@@H](COC(=O)Nc2ccccc2)N=C(c2ccccc2)c2ccccc21)N[C@H]1CC(=O)OC1O` (stereo partly drawn), the outcome on Caspase-7 (Homo sapiens), at Caspase-6 (Homo sapiens), on Caspase-1 (Homo sapiens), on Caspase-3 (Homo sapiens), on Caspase-2 (Homo sapiens) and at Caspase-8 (Homo sapiens) was inactive. Also, the half-maximal inhibitory concentration (IC50) was determined as 21.5 µM at Falcipain 2 and 19.8 µM on Falcipain 2B.
Consider `O=C(CN1C(=O)[C@H](COC(=O)Nc2ccc(Cl)cc2C(F)(F)F)N=C(c2ccccc2)c2ccccc21)N[C@H]1CC(=O)OC1O` (stereo partly drawn), for which the outcome on Caspase-7 (Homo sapiens), at Caspase-6 (Homo sapiens), at Caspase-1 (Homo sapiens), at Caspase-3 (Homo sapiens), on Caspase-2 (Homo sapiens) and at Caspase-8 (Homo sapiens) was inactive. Further, the values for the half-inhibitory concentration (IC50) at Falcipain 2 and at Falcipain 2B were 10.3 µM and 19.3 µM, respectively.
Take `O=C(CN1C(=O)[C@@H](COC(=O)Nc2ccc(F)cc2F)N=C(c2ccccc2)c2ccccc21)N[C@H]1CC(=O)OC1O` (stereo partly drawn): the outcome on Caspase-7 (Homo sapiens), at Caspase-6 (Homo sapiens), on Caspase-1 (Homo sapiens), at Caspase-3 (Homo sapiens), at Caspase-2 (Homo sapiens) and on Caspase-8 (Homo sapiens) was inactive. Also, the IC50 at Falcipain 2 is 13.5 µM; at Falcipain 2B it was 14.7 µM.
On to `O=C(CN1C(=O)[C@@H](COC(=O)Nc2ccc(F)cc2)N=C(c2ccccc2)c2ccccc21)N[C@H]1CC(=O)OC1O` (stereo partly drawn), for which the result on Caspase-7 (Homo sapiens), on Caspase-6 (Homo sapiens), at Caspase-1 (Homo sapiens), at Caspase-3 (Homo sapiens), on Caspase-2 (Homo sapiens) and on Caspase-8 (Homo sapiens) was inactive. The values for the half-maximal inhibitory concentration (IC50) at Falcipain 2 and at Falcipain 2B were 16.3 µM and 12 µM, respectively.
Take `COc1ccc(NC(=O)OC[C@H]2N=C(c3ccccc3)c3ccccc3N(CC(=O)N[C@H]3CC(=O)OC3O)C2=O)cc1` (stereo partly drawn): the outcome on Caspase-7 (Homo sapiens), on Caspase-6 (Homo sapiens), on Caspase-1 (Homo sapiens), on Caspase-3 (Homo sapiens), at Caspase-2 (Homo sapiens) and on Caspase-8 (Homo sapiens) was inactive. Besides, the IC50 at Falcipain 2 turned out to be 8.79 µM; at Falcipain 2B, 14 µM.
